ChEMBL document CHEMBL1153486, “Discovery of a class of potent gap-junction modifiers as novel antiarrhythmic agents” (Bioorg Med Chem Lett, 2009)
Activity calls are given as the source filed them. No cut-off for these calls is given here.

Assays:
[1] = system: Mus musculus; assay: Antiarrhythmic activity in calcium chloride-induced mouse arrhythmia model assessed as prolongation of time to conduct cardiac block at 10 pmol/kg, iv relative to control; format: functional, Heart
Outline: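 Mice received an intravenous infusion of CaCl2 after IV test compound. The read-out was time to cardiac conduction block, expressed as percent increase over control. Values are means of at least three experiments with standard deviation.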

[2] = Stability in rat plasma after 3 hrs; format: ADME, cell-free; conditions: read-out: Stability
Outline: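 Rat plasma incubation for 3 h; stability reported as percent of compound remaining.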

[3] = Cmax in CD1 mouse at 5 mg/kg, po; format: ADME, organism-based; parameters: dose 5 mg/kg, route oral; conditions: in vivo
Outline: (§1)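 CD-1 mice were dosed IV at a nominal 1 mg/kg (actual 0.77 mg/kg or 1.6 mg/kg for some compounds) and PO at 5 mg/kg. Parameters were derived from mean drug concentration, N = 3 animals/time point.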

[4] = Volume of distribution at steady state in CD1 mouse at 1 mg/kg, iv; format: ADME, organism-based; parameters: dose 1 mg/kg, route intravenous; conditions: in vivo, read-out: Vdss; outline: as §1
[5] = Tmax in CD1 mouse at 5 mg/kg, po; format: ADME, organism-based; parameters: dose 5 mg/kg, route oral; conditions: in vivo; outline: as §1
[6] = system: Mus musculus; assay: Antiarrhythmic activity in calcium chloride-induced mouse arrhythmia model assessed as prolongation of time to conduct cardiac block at 1 to 30 mg/kg, po relative to control; format: functional, organism-based; conditions: Heart
Outline: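 Compounds were given orally at 1–30 mg/kg to mice, which then received an intravenous CaCl2 infusion. The read-out was prolongation of time to conduction block versus control.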

[7] = Oral bioavailability in CD1 mouse at 5 mg/kg; format: ADME, organism-based; conditions: in vivo; outline: as §1
[8] = Half life in CD1 mouse at 5 mg/kg, po; format: ADME, organism-based; parameters: dose 5 mg/kg, route oral; conditions: in vivo; outline: as §1
[9] = biological target: Voltage-gated inwardly rectifying potassium channel KCNH2 (Homo sapiens, UniProt Q12809); assay: Inhibition of human ERG
Sequence of Voltage-gated inwardly rectifying potassium channel KCNH2 (Q12809 whole entry): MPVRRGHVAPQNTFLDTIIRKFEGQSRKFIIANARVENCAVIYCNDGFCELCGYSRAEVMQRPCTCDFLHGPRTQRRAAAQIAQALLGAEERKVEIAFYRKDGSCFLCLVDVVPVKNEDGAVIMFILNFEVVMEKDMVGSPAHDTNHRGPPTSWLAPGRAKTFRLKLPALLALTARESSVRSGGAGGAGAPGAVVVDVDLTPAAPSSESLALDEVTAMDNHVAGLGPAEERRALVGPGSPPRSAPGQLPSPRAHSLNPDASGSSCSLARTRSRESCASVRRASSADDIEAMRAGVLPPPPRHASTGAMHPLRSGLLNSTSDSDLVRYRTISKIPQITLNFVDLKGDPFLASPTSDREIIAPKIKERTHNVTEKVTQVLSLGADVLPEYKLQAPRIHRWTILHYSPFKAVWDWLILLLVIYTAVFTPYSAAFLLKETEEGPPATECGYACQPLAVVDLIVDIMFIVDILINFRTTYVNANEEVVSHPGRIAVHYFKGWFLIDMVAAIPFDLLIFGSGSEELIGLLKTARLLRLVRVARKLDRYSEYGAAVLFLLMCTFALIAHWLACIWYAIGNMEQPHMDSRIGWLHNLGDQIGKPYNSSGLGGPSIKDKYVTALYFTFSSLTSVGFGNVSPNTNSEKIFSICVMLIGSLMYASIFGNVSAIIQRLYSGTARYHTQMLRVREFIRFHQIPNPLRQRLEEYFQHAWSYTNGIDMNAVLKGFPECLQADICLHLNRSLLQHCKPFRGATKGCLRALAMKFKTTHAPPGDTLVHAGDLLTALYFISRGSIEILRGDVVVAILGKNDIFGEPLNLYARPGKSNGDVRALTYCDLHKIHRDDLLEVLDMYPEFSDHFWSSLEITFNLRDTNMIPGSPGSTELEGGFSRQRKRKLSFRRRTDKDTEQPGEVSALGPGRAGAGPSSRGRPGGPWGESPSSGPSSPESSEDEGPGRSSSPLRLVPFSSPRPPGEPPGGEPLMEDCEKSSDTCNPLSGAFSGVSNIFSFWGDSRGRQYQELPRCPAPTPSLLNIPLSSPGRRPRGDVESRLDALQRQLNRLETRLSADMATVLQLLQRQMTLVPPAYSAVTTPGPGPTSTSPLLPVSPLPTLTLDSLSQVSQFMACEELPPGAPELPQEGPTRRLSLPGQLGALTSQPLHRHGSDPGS

[10] = Half life in CD1 mouse at 1 mg/kg, iv; format: ADME, organism-based; parameters: dose 1 mg/kg, route intravenous; conditions: in vivo; outline: as §1
[11] = Metabolic stability in rat liver microsomes assessed as half life; format: ADME, Microsome
[12] = Clearance in CD1 mouse at 1 mg/kg, iv; format: ADME, organism-based; parameters: dose 1 mg/kg, route intravenous; conditions: in vivo; outline: as §1
[13] = Inhibition of CYP450; format: ADME
[14] = Metabolic stability in human liver microsomes assessed as half life; format: ADME, Microsome
[15] = AUC in CD1 mouse at 5 mg/kg, po; format: ADME, organism-based; parameters: dose 5 mg/kg, route oral; conditions: plasma; outline: as §1

Compound | remaining at 3 h [2] [%] | Activity [1] [%] | also measured
NCC(=O)N1C[C@H](NC(=O)c2ccccc2)C[C@H]1C(=O)NC1CCCC1 | 90 | 110.6 | –
CNCC(=O)N1C[C@H](NC(=O)c2ccccc2)C[C@H]1C(=O)O | 100 | 120.7 | –
CN(C)CC(=O)N1C[C@H](NC(=O)c2ccccc2)C[C@H]1C(=O)O | 100 | 118.9 | –
CC(C)[C@@H](C)NC(=O)[C@@H]1C[C@@H](NC(=O)c2ccccc2)CN1C(=O)CN | 89 | 120.1 | –
COC(=O)[C@@H]1C[C@@H](NC(=O)c2ccccc2)CN1C(=O)CNC(=O)OC(C)(C)C | 0 | 166.3 | –

Now from value to compound, other results behind:

remaining at 3 h [2] [%] | Compound | Activity [1] [%] | also measured
99 | CC(C)(C)NC(=O)[C@@H]1C[C@@H](NC(=O)c2ccccc2)CN1C(=O)CN | 135.7 | –
87 | CNC(=O)[C@@H]1C[C@@H](NC(=O)c2ccccc2)CN1C(=O)CN | 145 | –
96 | NCC(=O)N1C[C@H](NC(=O)c2ccccc2)C[C@H]1C(=O)NC1CC1 | 196 | Cmax [3]: 87 ng/mL; Vd [4]: 0.6 L/kg; Tmax [5]: 15 min; Activity [6]: Active; bioavailability [7]: 7%; half-life [8]: 72 min; Activity [9]: Not Active; half-life [10]: 126 min; half-life [11]: > 30 min; clearance [12]: 20 mL/min/kg; Activity [13]: Not Active; half-life [14]: > 30 min; AUC [15]: 305 ng·h/mL
